In ChEMBL document CHEMBL1275300, “Synthesis and antituberculosis activity of some new pyridazine derivatives. Part II” (Eur J Med Chem, 2010):
≈ marks a conversion by molar mass, not a printed value.

Test system: Mycobacterium tuberculosis
Assay: Antimicrobial activity against Mycobacterium tuberculosis H37Rv ATCC 27294 by microplate alamar blue assay
Type: functional, organism-based
Summary of the method: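 M. tuberculosis H37Rv (ATCC 27294) grown in BACTEC 12B medium and tested by microplate Alamar Blue assay. Compounds were dissolved in DMSO, diluted with distilled water, and tested as ten 2-fold dilutions. Read-out was fluorescence. IC90 is the concentration giving 90% fluorescence reduction versus controls; IC50 is defined the same way at 50%.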

Compound	IC50 [µg/mL]	IC90 [µg/mL]
CCOC(=O)Cn1nc(-c2ccc(C)cc2)ccc1=O	> 100	> 100
C=CCn1nc(-c2ccc(Br)cc2)ccc1=O	37.8 (≈ 130 µM)	46.8 (≈ 161 µM)
C=CCn1nc(-c2ccc(Cl)cc2)ccc1=O	36.6 (≈ 148 µM)	61.6 (≈ 250 µM)
C=CCn1nc(-c2ccc(C)cc2)ccc1=O	60.7 (≈ 268 µM)	76.5 (≈ 338 µM)
C#CCn1nc(-c2ccc(C)cc2)ccc1=O	63.7 (≈ 284 µM)	89.2 (≈ 398 µM)
C#CCn1nc(-c2ccc(Cl)cc2)ccc1=O	34.7 (≈ 142 µM)	> 100
C#CCn1nc(-c2ccc(Br)cc2)ccc1=O	97.8 (≈ 338 µM)	> 100
COC(=O)Cn1nc(-c2ccc(Cl)cc2)ccc1=O	94.2 (≈ 338 µM)	> 100
COC(=O)Cn1nc(-c2ccc(Br)cc2)ccc1=O	73.2 (≈ 227 µM)	> 100
COC(=O)Cn1nc(-c2ccc(C)cc2)ccc1=O	> 100	> 100
CCOC(=O)Cn1nc(-c2ccc(Cl)cc2)ccc1=O	> 100	> 100
CCOC(=O)Cn1nc(-c2ccc(Br)cc2)ccc1=O	> 100	> 100
NC(=O)Cn1nc(-c2ccc(Cl)cc2)ccc1=O	> 100	> 100
NC(=O)Cn1nc(-c2ccc(Br)cc2)ccc1=O	> 100	> 100
Cc1ccc(-c2ccc(=O)n(CC(N)=O)n2)cc1	> 100	> 100
CCOC(=O)C(C)n1nc(-c2ccc(Cl)cc2)ccc1=O (stereo unspecified)	28.6 (≈ 93.2 µM)	46 (≈ 150 µM)
CCOC(=O)C(C)n1nc(-c2ccc(Br)cc2)ccc1=O (stereo unspecified)	26.8 (≈ 76.5 µM)	47.5 (≈ 135 µM)
CCOC(=O)C(C)n1nc(-c2ccc(C)cc2)ccc1=O (stereo unspecified)	64.9 (≈ 227 µM)	84 (≈ 293 µM)
